Reference: ChEMBL document CHEMBL1156002, “Synthesis, Raman, FT-IR, NMR spectroscopic characterization, antimicrobial activity, cytotoxicity and DNA binding of new mixed aza-oxo-thia macrocyclic compounds” (2009)

How the values were obtained:
Type in all cases: functional
[1] = test system: Candida albicans; assay: Antifungal activity against Candida albicans ATCC 10231 at 20 ug after 72 hrs by agar disk diffusion assay; conditions: ATCC 10231, 72 h, read-out: IZ
Summary of the method: (§1)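 Yeasts were pre-grown in Malt Extract Broth for 48 h. Sterile 6 mm discs loaded with compound solutions freshly made in DMSO were placed on inoculated agar and incubated at 25 °C for 72 h. The medium was supplemented with DMSO as a solvent control, and an appropriate reference antifungal disc was added to each plate.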

[2] = test system: Rhodotorula mucilaginosa; assay: Antifungal activity against Rhodotorula rubra DSM 70403 at 20 ug after 72 hrs by agar disk diffusion assay; conditions: DSM 70403, 72 h, read-out: IZ; summary of the method: as §1
[3] = test system: Kluyveromyces marxianus; assay: Antifungal activity against Kluyveromyces fragilis NRRL 2415 at 20 ug after 72 hrs by agar disk diffusion assay; conditions: NRRL 2415, 72 h, read-out: IZ; summary of the method: as §1
[4] = test system: Hanseniaspora guilliermondii; assay: Antifungal activity against Hanseniaspora guilliermondii DSM 3432 at 20 ug after 72 hrs by agar disk diffusion assay; conditions: DSM 3432, 72 h, read-out: IZ; summary of the method: as §1
[5] = test system: Debaryomyces hansenii; assay: Antifungal activity against Debaryomyces hansenii DSM 70238 at 20 ug after 72 hrs by agar disk diffusion assay; conditions: DSM 70238, 72 h, read-out: IZ; summary of the method: as §1
[6] = test system: Micrococcus luteus; assay: Antibacterial activity against Micrococcus luteus La 2971 at 10 ug after 24 hrs by agar disk diffusion assay; conditions: La 2971, 24 h, read-out: IZ
Summary of the method: (§2)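 Disk diffusion with sterile 6 mm discs loaded with DMSO solutions of the test agents and placed on inoculated agar. Bacteria were pre-grown in Nutrient Broth at 30 °C for 24 h, and plates were incubated at 35 °C for 24 h. Each plate carried a reference antibiotic disc matched to the organism, and a DMSO-only solvent control was run.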

[7] = test system: Staphylococcus aureus; assay: Antibacterial activity against Staphylococcus aureus ATCC 6538 at 10 ug after 24 hrs by agar disk diffusion assay; conditions: ATCC 6538, 24 h, read-out: IZ
Summary of the method: (§3)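 Sterile 6 mm paper discs were loaded with ligand solution freshly prepared in DMSO and placed on inoculated agar. The inoculum came from broth cultures: bacteria in Nutrient Broth at 30 °C for 24 h, yeasts in Malt Extract Broth for 48 h. Plates were incubated at 35 °C for 24 h (bacteria) or 25 °C for 72 h (yeasts). A DMSO solvent control and a reference antibiotic disc were included on each plate.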

[8] = test system: Escherichia coli; assay: Antibacterial activity against Escherichia coli ATCC 11230 at 10 ug after 24 hrs by agar disk diffusion assay; conditions: ATCC 11230, 24 h, read-out: IZ; summary of the method: as §2
[9] = test system: Klebsiella pneumoniae; assay: Antibacterial activity against Klebsiella pneumoniae UC57 at 10 ug after 24 hrs by agar disk diffusion assay; conditions: UC57, 24 h, read-out: IZ; summary of the method: as §2
[10] = test system: Proteus vulgaris; assay: Antibacterial activity against Proteus vulgaris ATCC 8427 at 10 ug after 24 hrs by agar disk diffusion assay; conditions: ATCC 8427, 24 h, read-out: IZ; summary of the method: as §2
[11] = test system: Listeria monocytogenes; assay: Antibacterial activity against Listeria monocytogenes ATCC 15313 at 10 ug after 24 hrs by agar disk diffusion assay; conditions: ATCC 15313, 24 h, read-out: IZ; summary of the method: as §2
[12] = test system: Pseudomonas aeruginosa; assay: Antibacterial activity against Pseudomonas aeruginosa ATCC 27853 at 10 ug after 24 hrs by agar disk diffusion assay; conditions: ATCC 27853, 24 h, read-out: IZ; summary of the method: as §2
[13] = test system: Mycolicibacterium smegmatis; assay: Antibacterial activity against Mycobacterium smegmatis CCM 2067 at 10 ug after 24 hrs by agar disk diffusion assay; conditions: CCM 2067, 24 h, read-out: IZ; summary of the method: as §2
[14] = test system: Bacillus cereus; assay: Antibacterial activity against Bacillus cereus ATCC 7064 at 10 ug after 24 hrs by agar disk diffusion assay; conditions: ATCC 7064, 24 h, read-out: IZ; summary of the method: as §2
[15] = test system: Micrococcus luteus; assay: Antibacterial activity against Micrococcus luteus La 2971 at 10 IU after 24 hrs by agar disk diffusion assay; summary of the method: as §2
[16] = test system: Listeria monocytogenes; assay: Antibacterial activity against Listeria monocytogenes ATCC 15313 at 10 IU after 24 hrs by agar disk diffusion assay; summary of the method: as §2
[17] = test system: Mycolicibacterium smegmatis; assay: Antibacterial activity against Mycobacterium smegmatis CCM 2067 at 10 IU after 24 hrs by agar disk diffusion assay; summary of the method: as §2
[18] = test system: Klebsiella pneumoniae; assay: Antibacterial activity against Klebsiella pneumoniae UC57 at 10 IU after 24 hrs by agar disk diffusion assay; summary of the method: as §2
[19] = test system: Staphylococcus aureus; assay: Antibacterial activity against Staphylococcus aureus ATCC 6538 at 10 IU after 24 hrs by agar disk diffusion assay; summary of the method: as §2
[20] = test system: Pseudomonas aeruginosa; assay: Antibacterial activity against Pseudomonas aeruginosa ATCC 27853 at 10 IU after 24 hrs by agar disk diffusion assay; summary of the method: as §2
[21] = test system: Bacillus cereus; assay: Antibacterial activity against Bacillus cereus ATCC 7064 at 10 IU after 24 hrs by agar disk diffusion assay; summary of the method: as §2
[22] = test system: Proteus vulgaris; assay: Antibacterial activity against Proteus vulgaris ATCC 8427 at 10 IU after 24 hrs by agar disk diffusion assay; summary of the method: as §2
[23] = test system: Escherichia coli; assay: Antibacterial activity against Escherichia coli ATCC 11230 at 10 IU after 24 hrs by agar disk diffusion assay; summary of the method: as §2
[24] = test system: Mycolicibacterium smegmatis; assay: Antibacterial activity against Mycobacterium smegmatis CCM 2067 at 30 ug after 24 hrs by agar disk diffusion assay; conditions: CCM 2067, 24 h, read-out: IZ; summary of the method: as §2
[25] = test system: Proteus vulgaris; assay: Antibacterial activity against Proteus vulgaris ATCC 8427 at 30 ug after 24 hrs by agar disk diffusion assay; conditions: ATCC 8427, 24 h, read-out: IZ; summary of the method: as §2
[26] = test system: Micrococcus luteus; assay: Antibacterial activity against Micrococcus luteus La 2971 at 30 ug after 24 hrs by agar disk diffusion assay; conditions: La 2971, 24 h, read-out: IZ; summary of the method: as §2
[27] = test system: Staphylococcus aureus; assay: Antibacterial activity against Staphylococcus aureus ATCC 6538 at 30 ug after 24 hrs by agar disk diffusion assay; conditions: ATCC 6538, 24 h, read-out: IZ; summary of the method: as §3
[28] = test system: Escherichia coli; assay: Antibacterial activity against Escherichia coli ATCC 11230 at 30 ug after 24 hrs by agar disk diffusion assay; conditions: ATCC 11230, 24 h, read-out: IZ
Summary of the method: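 Bacteria pre-grown in Nutrient Broth at 30 °C for 24 h. Sterile 6 mm discs loaded with compound solutions freshly made in DMSO were placed on inoculated agar and incubated at 35 °C for 24 h. The medium was supplemented with DMSO as a solvent control, and an appropriate reference antibiotic disc was added to each plate.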

[29] = test system: Klebsiella pneumoniae; assay: Antibacterial activity against Klebsiella pneumoniae UC57 at 30 ug after 24 hrs by agar disk diffusion assay; conditions: UC57, 24 h, read-out: IZ; summary of the method: as §2
[30] = test system: Pseudomonas aeruginosa; assay: Antibacterial activity against Pseudomonas aeruginosa ATCC 27853 at 30 ug after 24 hrs by agar disk diffusion assay; conditions: ATCC 27853, 24 h, read-out: IZ; summary of the method: as §2
[31] = test system: Listeria monocytogenes; assay: Antibacterial activity against Listeria monocytogenes ATCC 15313 at 30 ug after 24 hrs by agar disk diffusion assay; conditions: ATCC 15313, 24 h, read-out: IZ; summary of the method: as §2
[32] = test system: Bacillus cereus; assay: Antibacterial activity against Bacillus cereus ATCC 7064 at 30 ug after 24 hrs by agar disk diffusion assay; conditions: ATCC 7064, 24 h, read-out: IZ; summary of the method: as §2

In the case of `CC(=O)N1CCN(c2ccc(OCC3COC(Cn4ccnc4)(c4ccc(Cl)cc4Cl)O3)cc2)CC1` (stereo unspecified) [KETOCONAZOLE], the zone of inhibition at 20 µg/disc [1] is reported as 22 mm, the zone of inhibition at 20 µg/disc [2] is reported as 16 mm and the zone of inhibition at 20 µg/disc [3] is reported as 21 mm. The zone of inhibition at 20 µg/disc [4] was 24 mm and the zone of inhibition at 20 µg/disc [5] was 14 mm.
`CC1(C)S[C@@H]2[C@H](NC(=O)[C@H](N)c3ccccc3)C(=O)N2[C@H]1C(=O)O` [AMPICILLIN] gave a zone of inhibition at 10 µg/disc [6] of 16 mm, a zone of inhibition at 10 µg/disc [7] of 16 mm and a zone of inhibition at 10 µg/disc [8] of 12 mm. It also gave a zone of inhibition at 10 µg/disc [9] of 14 mm, a zone of inhibition at 10 µg/disc [10] of 12 mm and a zone of inhibition at 10 µg/disc [11] of 12 mm. For the same compound, the zone of inhibition at 10 µg/disc [12] was 32 mm, the zone of inhibition at 10 µg/disc [13] was 21 mm and the zone of inhibition at 10 µg/disc [14] was 10 mm.
In the case of `CC1(C)S[C@@H]2[C@H](NC(=O)Cc3ccccc3)C(=O)N2[C@H]1C(=O)O` [PENICILLIN G], the “inhibition zone (IZ)” value [15] is reported as 10 mm, the “inhibition zone (IZ)” value [16] is reported as 10 mm and the “inhibition zone (IZ)” value [17] is reported as 15 mm. The “inhibition zone (IZ)” value [18] was 18 mm, the “inhibition zone (IZ)” value [19] was 13 mm and the “inhibition zone (IZ)” value [20] was 36 mm. The “inhibition zone (IZ)” value [21] was 8 mm, the “inhibition zone (IZ)” value [22] was 14 mm and the “inhibition zone (IZ)” value [23] was 18 mm.
`CO/N=C(\C(=O)N[C@@H]1C(=O)N2C(C(=O)O)=C(COC(C)=O)CS[C@H]12)c1csc(N)n1` [CEFOTAXIME] gave a zone of inhibition at 30 µg/disc [24] of 11 mm, a zone of inhibition at 30 µg/disc [25] of 14 mm and a zone of inhibition at 30 µg/disc [26] of 18 mm. For the same compound, the zone of inhibition at 30 µg/disc [27] was 12 mm, the zone of inhibition at 30 µg/disc [28] was 10 mm and the zone of inhibition at 30 µg/disc [29] was 13 mm. For the same compound, the zone of inhibition at 30 µg/disc [30] was 32 mm, the zone of inhibition at 30 µg/disc [31] was 16 mm and the zone of inhibition at 30 µg/disc [32] was 54 mm.
For `CN[C@H](CC(C)C)C(=O)N[C@H]1C(=O)N[C@@H](CC(N)=O)C(=O)N[C@H]2C(=O)N[C@H]3C(=O)N[C@H](C(=O)N[C@H](C(=O)O)c4cc(O)cc(O)c4-c4cc3ccc4O)[C@H](O)c3ccc(c(Cl)c3)Oc3cc2cc(c3O[C@@H]2O[C@H](CO)[C@@H](O)[C@H](O)[C@H]2O[C@H]2C[C@](C)(N)[C@H](O)[C@H](C)O2)Oc2ccc(cc2Cl)[C@H]1O` [VANCOMYCIN], the zone of inhibition at 30 µg/disc [24] was 20 mm, the zone of inhibition at 30 µg/disc [25] was 18 mm and the zone of inhibition at 30 µg/disc [26] was 20 mm. It also gave a zone of inhibition at 30 µg/disc [27] of 13 mm, a zone of inhibition at 30 µg/disc [28] of 22 mm and a zone of inhibition at 30 µg/disc [29] of 22 mm. The zone of inhibition at 30 µg/disc [30] was 34 mm, the zone of inhibition at 30 µg/disc [31] was 26 mm and the zone of inhibition at 30 µg/disc [32] was 10 mm.
